pIC50, pKd, pKi: −log10 of the molar value. Calls of active or inactive are those of the source. No cut-off for these calls is given here.
Key:
Adenosine receptor A3 = target: T1, Adenosine receptor A3 (Homo sapiens, UniProt P0DMS8); test: (§1) Binding affinity to human wild type adenosine A3 receptor expressed in Expi293F cells assessed as dissociation constant by surface plasmon resonance assay
T1 sequence (P0DMS8 whole entry): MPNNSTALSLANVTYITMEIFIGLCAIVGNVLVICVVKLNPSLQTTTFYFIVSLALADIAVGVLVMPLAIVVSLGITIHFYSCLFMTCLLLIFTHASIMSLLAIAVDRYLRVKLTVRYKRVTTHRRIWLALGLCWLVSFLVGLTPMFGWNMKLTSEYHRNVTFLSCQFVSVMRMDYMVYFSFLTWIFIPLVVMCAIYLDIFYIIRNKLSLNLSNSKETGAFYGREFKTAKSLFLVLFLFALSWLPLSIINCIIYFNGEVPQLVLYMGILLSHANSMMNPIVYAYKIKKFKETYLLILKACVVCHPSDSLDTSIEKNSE

Adenosine receptor A2a [1] = target: T2, Adenosine receptor A2a (Homo sapiens, UniProt P29274); test: Binding affinity to human wild type adenosine A2A receptor expressed in Expi293F cells assessed as dissociation constant by surface plasmon resonance assay
T2 sequence (P29274 whole entry): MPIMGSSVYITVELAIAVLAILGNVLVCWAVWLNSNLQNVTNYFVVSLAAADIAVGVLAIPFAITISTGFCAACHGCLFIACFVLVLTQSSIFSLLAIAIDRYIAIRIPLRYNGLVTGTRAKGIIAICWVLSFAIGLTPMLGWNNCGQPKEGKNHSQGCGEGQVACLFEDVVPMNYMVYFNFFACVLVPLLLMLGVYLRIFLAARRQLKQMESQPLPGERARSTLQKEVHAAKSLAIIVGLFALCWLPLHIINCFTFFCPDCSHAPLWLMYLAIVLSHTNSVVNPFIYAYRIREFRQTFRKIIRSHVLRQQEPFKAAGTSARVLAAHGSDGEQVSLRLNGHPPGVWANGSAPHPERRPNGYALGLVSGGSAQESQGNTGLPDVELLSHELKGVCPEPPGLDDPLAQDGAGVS

Adenosine receptor A1 [2] = target: T3, Adenosine receptor A1 (Homo sapiens, UniProt P30542); test: Binding affinity to human wild type adenosine A1 receptor expressed in Expi293F cells assessed as dissociation constant by surface plasmon resonance assay
T3 sequence (P30542 whole entry): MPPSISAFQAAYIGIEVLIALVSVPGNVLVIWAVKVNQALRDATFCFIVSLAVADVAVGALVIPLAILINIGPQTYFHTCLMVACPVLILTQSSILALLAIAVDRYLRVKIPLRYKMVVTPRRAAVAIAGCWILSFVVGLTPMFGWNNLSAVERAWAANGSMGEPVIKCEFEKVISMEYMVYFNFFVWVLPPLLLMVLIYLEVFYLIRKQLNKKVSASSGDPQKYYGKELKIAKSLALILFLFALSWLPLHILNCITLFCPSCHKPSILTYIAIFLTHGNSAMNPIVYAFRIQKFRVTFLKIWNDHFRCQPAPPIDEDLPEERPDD

Adenosine receptor A2b [3] = target: T4, Adenosine receptor A2b (Homo sapiens, UniProt P29275); test: Binding affinity to human wild type adenosine A2B receptor expressed in Expi293F cells assessed as dissociation constant by surface plasmon resonance assay
T4 sequence (P29275 whole entry): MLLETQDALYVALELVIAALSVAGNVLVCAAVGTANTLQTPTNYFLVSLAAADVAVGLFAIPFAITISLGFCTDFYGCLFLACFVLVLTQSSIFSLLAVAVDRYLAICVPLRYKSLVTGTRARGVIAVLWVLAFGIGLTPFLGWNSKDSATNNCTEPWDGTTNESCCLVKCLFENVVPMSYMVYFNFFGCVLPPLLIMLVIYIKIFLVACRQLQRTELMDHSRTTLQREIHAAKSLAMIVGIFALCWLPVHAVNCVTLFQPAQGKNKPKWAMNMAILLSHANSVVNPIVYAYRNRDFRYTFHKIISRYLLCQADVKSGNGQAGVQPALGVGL

Adenosine receptor A2a [4] = target: T2, Adenosine receptor A2a; test: Antagonist activity at human adenosine A2A receptor expressed in HEK293T cells assessed as inhibition of 500 nM NECA-induced cAMP accumulation by GloSensor cAMP accumulation assay; conditions: filed as antagonist
[5] = target: T5, Adenosine receptor A1 (Homo sapiens) (UniProt P30542); test: Binding affinity to human wild type adenosine A1 receptor expressed in Expi293F cells assessed as affinity on-rate by surface plasmon resonance assay
T5 sequence (whole entry): T3 sequence (P30542 whole entry)

[6] = target: T5, Adenosine receptor A1 (Homo sapiens); test: Binding affinity to human wild type adenosine A1 receptor expressed in Expi293F cells assessed as affinity off-rate by surface plasmon resonance assay
Adenosine receptor A2a [7] = target: T2, Adenosine receptor A2a; test: Antagonist activity at human adenosine A2A receptor expressed in HEK293T cells assessed as inhibition of EC20 concentration of NECA-induced cAMP accumulation by measuring fold change in potency by GloSensor cAMP accumulation assay; format: functional, cell-based; conditions: filed as antagonist
Adenosine receptor A2a [8] = target: T2, Adenosine receptor A2a; test: Antagonist activity at human adenosine A2A receptor expressed in HEK293T cells assessed as inhibition of EC20 concentration of NECA-induced cAMP accumulation at higher concentration by GloSensor cAMP accumulation assay; format: functional, cell-based; conditions: filed as antagonist
Summary of the method: (§2)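 HEK293T cells expressing A2A, GloSensor luciferase cAMP read-out; concentration–response curves run against EC20 NECA (3 nM). Data as % of maximum NECA response; mean ± SEM of at least three independent experiments in technical duplicate. Maximum tested concentration 0.63 mM where compound supply was limited; compounds also checked in cells lacking transfected A2A.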

Adenosine receptor A2a [9] = target: T2, Adenosine receptor A2a; test: Antagonist activity at human adenosine A2A receptor expressed in HEK293T cells assessed as inhibition of EC20 concentration of NECA-induced cAMP accumulation by GloSensor cAMP accumulation assay; format: functional, cell-based; conditions: filed as antagonist; summary of the method: as §2
[10] = target: T6, Adenosine receptor A3 (Homo sapiens) (UniProt P0DMS8); test: Binding affinity to human wild type adenosine A3 receptor expressed in Expi293F cells assessed as affinity off-rate by surface plasmon resonance assay
T6 sequence (whole entry): T1 sequence (P0DMS8 whole entry)

Adenosine receptor A1 [11] = target: T3, Adenosine receptor A1; test: Binding affinity to human wild type adenosine A1 receptor expressed in Expi293F cells assessed as affinity on-rate by surface plasmon resonance assay
Adenosine receptor A2a [12] = target: T2, Adenosine receptor A2a; test: Allosteric modulator activity at human adenosine A2A receptor expressed in HEK293T cells assessed as stimulation of NECA-induced cAMP accumulation by GloSensor cAMP accumulation assay; format: functional, cell-based; conditions: filed as positive allosteric modulator
Summary of the method: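 GloSensor cAMP accumulation in HEK293T cells transiently expressing A2A; compound tested for modulation of NECA-stimulated cAMP (EC80 and EC20 NECA), concentrations up to 30 μM. Data as % of maximum NECA response; mean ± SEM of three to four experiments in at least duplicate.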

Adenosine receptor A2a [13] = target: T2, Adenosine receptor A2a; test: Antagonist activity at human adenosine A2A receptor expressed in HEK293T cells assessed as inhibition of NECA-induced Gs short protein activation by TRUPATH assay; format: functional, cell-based
Adenosine receptor A2a [14] = target: T2, Adenosine receptor A2a; test: Binding affinity to human wild type adenosine A2A receptor expressed in Expi293F cells assessed as inhibition constant taken from literature
Adenosine receptor A2a [15] = target: T2, Adenosine receptor A2a; test: Antagonist activity at human adenosine A2A receptor expressed in HEK293T cells assessed as inhibition of EC20 concentration of NECA-induced cAMP accumulation at 0.63 mM by GloSensor cAMP accumulation assay; format: functional, cell-based; conditions: filed as antagonist; summary of the method: as §2
Adenosine receptor A2b [16] = target: T4, Adenosine receptor A2b; test: Binding affinity to human wild type adenosine A2B receptor expressed in Expi293F cells assessed as affinity on-rate by surface plasmon resonance assay
Adenosine receptor A2b [17] = target: T4, Adenosine receptor A2b; test: Binding affinity to human wild type adenosine A2B receptor expressed in Expi293F cells assessed as affinity on-rate by surface plasmon resonance assay
HEK-293T = test: Effect on cAMP accumulation in HEK293T cells by GloSensor cAMP accumulation assay; format: functional, cell-based; conditions: Homo sapiens
Summary of the method: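 HEK293T cells transiently expressing the A2A receptor, with a GloSensor luciferase cAMP read-out. Compound concentration series were tested against NECA at EC80 (500 nM) or EC20 (3 nM), and for agonist activity alone. Cells lacking transfected A2A served as control. Responses are expressed as a percentage of the maximum NECA response, as mean ± SEM of at least three independent experiments in technical duplicate.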

[18] = target: T6, Adenosine receptor A3 (Homo sapiens); test: as §1
[19] = target: Glycogen synthase kinase-3 alpha (Homo sapiens, UniProt P49840); test: Inhibition of recombinant human GSKalpha
Sequence of Glycogen synthase kinase-3 alpha (P49840 whole entry): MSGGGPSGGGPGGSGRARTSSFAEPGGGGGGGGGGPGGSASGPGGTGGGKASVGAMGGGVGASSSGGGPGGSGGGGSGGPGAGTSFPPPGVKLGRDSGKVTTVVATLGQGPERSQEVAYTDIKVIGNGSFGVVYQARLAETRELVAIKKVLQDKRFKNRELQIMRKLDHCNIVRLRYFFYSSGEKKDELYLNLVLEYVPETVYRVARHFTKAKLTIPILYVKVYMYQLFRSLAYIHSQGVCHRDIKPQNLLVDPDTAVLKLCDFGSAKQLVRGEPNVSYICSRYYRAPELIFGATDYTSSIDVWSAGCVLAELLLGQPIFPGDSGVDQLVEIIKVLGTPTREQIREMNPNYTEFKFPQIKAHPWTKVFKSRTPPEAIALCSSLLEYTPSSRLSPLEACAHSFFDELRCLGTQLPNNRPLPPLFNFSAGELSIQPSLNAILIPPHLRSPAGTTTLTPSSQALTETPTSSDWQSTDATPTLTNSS

[20] = target: T6, Adenosine receptor A3 (Homo sapiens); test: Binding affinity to human wild type adenosine A3 receptor expressed in Expi293F cells assessed as affinity on-rate by surface plasmon resonance assay
Adenosine receptor A2b [21] = target: T4, Adenosine receptor A2b; test: Binding affinity to human wild type adenosine A2B receptor expressed in Expi293F cells assessed as inhibition constant by surface plasmon resonance assay
[22] = target: T7, Adenosine receptor A2b (Homo sapiens) (UniProt P29275); test: Binding affinity to human wild type adenosine A2B receptor expressed in Expi293F cells assessed as affinity off-rate by surface plasmon resonance assay
T7 sequence (whole entry): T4 sequence (P29275 whole entry)

Compound	pKd (Adenosine receptor A3)	pKd (Adenosine receptor A2a [1])	pKd (Adenosine receptor A1 [2])	pKd (Adenosine receptor A2b [3])	other results
Cc1nn(-c2ccccc2)nc1C(N)=O	4.00	3.39	4.11	3.85	
O=C1NC(=O)C(c2cccc(Cl)c2)=C1Nc1ccc(O)c(Cl)c1		6.96	5.66		Activity (Adenosine receptor A2a [4]): Active; K [5]: 1.21 10^5/M/s; K [6]: 0.27 s⁻¹; Activity (Adenosine receptor A2a [7]): Active
Oc1ncnc2[nH]ncc12 [ALLOPURINOL]		4.11			
CC(C)NC(=O)c1cc(-c2ccccc2)[nH]n1	4.10	4.31	4.15	3.71	Activity (Adenosine receptor A2a [8]): Active
Nc1ccc2nnc(-c3ccccc3)n2n1	3.80	5.95	4.64	3.92	Activity (Adenosine receptor A2a [9]): Active
O=C(Nc1n[nH]c2nc(-c3ccco3)c(Br)cc12)C1CC1		6.25	5.67		K [5]: 4.25 10^4/M/s; K [6]: 0.09 s⁻¹; Activity (Adenosine receptor A2a [7]): Active; K [10]: 0.041 s⁻¹
O[C@H]1CC[C@H](Nc2nc(-c3ccccc3)nc3[nH]ccc23)CC1			8.26		ka (Adenosine receptor A1 [11]): 6.27 10^5/M/s; K [5]: 6.27 10^5/M/s; K [6]: 0.0034 s⁻¹
CC(C)n1ncc2cc(C(=O)NCc3ccco3)cnc21	3.40	3.68	4.57	4.10	
Nc1nc(N)nc(-c2ccccc2)n1 [BENZOGUANAMINE]	3.98	5.82	5.66	3.97	Activity (Adenosine receptor A2a [9]): Active
Nc1nc(N)c2nccnc2n1		5.02			
O=c1cc(NCc2ccccc2)nc2ccccn12	3.70	3.88	3.81	3.70	
Nc1nsc(-c2ccc(Cl)cc2)n1	4.44	4.66	4.68	4.35	Activity (Adenosine receptor A2a [12]): Active; Activity (Adenosine receptor A2a [7]): Active
Nc1nc(-c2ccccc2)ns1	4.29	3.89	4.29	4.22	
O=C(Nc1ccc2ccccc2n1)c1ccco1	4.25	4.40	4.23	3.91	pIC50 (Adenosine receptor A2a [13]): 6.78
Nc1nc(Nc2ccccc2)nc2c1ncn2[C@@H]1O[C@H](CO)[C@@H](O)[C@H]1O		8.04			pKi (Adenosine receptor A2a [14]): 7.12
Nc1nncc(-c2ccc(Br)cc2)n1		4.30	5.96		Activity (Adenosine receptor A2a [8]): Active
Nc1nsc(-c2ccccc2)n1	3.99	3.86	3.91	3.97	
Fc1ccc(-c2nn3ccccc3c2-c2ccncc2)cc1 [GW434756X]	6.13	5.05	8.22	6.55	Activity (Adenosine receptor A2a [15]): Active; Activity (Adenosine receptor A2a [4]): Active; ka (Adenosine receptor A2b [16]): 1.52 10^5/M/s; K [5]: 1.63 10^6/M/s; K [6]: 0.01 s⁻¹; ka (Adenosine receptor A2b [17]): 1.52 10^5/M/s; K [10]: 0.041 s⁻¹
CCNC(=O)[C@H]1O[C@@H](n2cnc3c(N)ncnc32)[C@H](O)[C@@H]1O					Activity (HEK-293T): Active
COc1cc(/C=N/Nc2ncnc3c2cnn3-c2ccccc2)ccc1O			5.92		Activity [18]: Active; Activity (Adenosine receptor A2a [1]): Active; K [5]: 5.33 10^4/M/s; K [6]: 0.06 s⁻¹; pIC50 [19]: 7.00; Activity (Adenosine receptor A2a [7]): Active; Activity [20]: Active
NC(=O)c1ncoc1-c1ccccc1		4.50			
CS(=O)(=O)c1ccc(C(=O)Nc2cccc(Cl)c2)cc1	4.74	4.87	5.12	4.71	Activity (Adenosine receptor A2a [8]): Active
O=C(NCc1ccccc1)c1ccc2nonc2c1	3.74	4.00	4.04	4.66	
Cn1c(=O)[nH]c2ccccc2c1=O	4.72	4.54	4.46	3.83	
O=C(Nc1ccccc1)Nc1ccccn1	4.28	4.29	4.39	4.36	
N#Cc1c(N)nc(SCc2ncc[nH]2)c(C#N)c1-c1ccc(O)cc1				7.11	pKi (Adenosine receptor A2b [21]): 7.92; ka (Adenosine receptor A2b [17]): 1.1 10^5/M/s; K [22]: 0.0086 s⁻¹

Source: ChEMBL document CHEMBL5126601 (ACS Med Chem Lett, 2022)
